Test results published in ChEMBL document CHEMBL2331121, “Design, synthesis, and pharmacological characterization of N- and O-substituted 5,6,7,8-tetrahydro-4H-isoxazolo[4,5-d]azepin-3-ol analogues: novel 5-HT(2A)/5-HT(2C) receptor agonists with pro-cognitive properties” (J Med Chem, 2013).
Calls of active or inactive are those of the source. The calls are words filed in the database; no cut-off is given here.

Legend:
[1] = target: T1, 5-hydroxytryptamine receptor 2A (Homo sapiens, UniProt P28223); experiment: Agonist activity at human 5HT2A receptor expressed in HEK293 cells assessed as induction of intracellular calcium release at 1 mM measured for 90 secs by fluorescence assay; type: functional, cell-based
T1 sequence (P28223 whole entry): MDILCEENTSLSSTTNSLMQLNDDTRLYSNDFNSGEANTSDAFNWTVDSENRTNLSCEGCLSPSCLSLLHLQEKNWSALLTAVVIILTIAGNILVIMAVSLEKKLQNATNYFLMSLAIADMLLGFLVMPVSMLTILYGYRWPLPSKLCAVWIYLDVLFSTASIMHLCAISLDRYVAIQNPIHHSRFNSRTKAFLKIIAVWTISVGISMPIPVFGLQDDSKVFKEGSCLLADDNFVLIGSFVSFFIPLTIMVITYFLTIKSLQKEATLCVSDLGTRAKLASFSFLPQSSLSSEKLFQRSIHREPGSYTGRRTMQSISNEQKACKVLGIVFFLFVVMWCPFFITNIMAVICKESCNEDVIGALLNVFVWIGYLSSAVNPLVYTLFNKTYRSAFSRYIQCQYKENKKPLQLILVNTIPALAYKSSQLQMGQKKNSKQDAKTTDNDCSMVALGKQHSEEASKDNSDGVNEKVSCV
Method in brief: (§1)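 Stable polyclonal h5-HT2A or h5-HT2C HEK293 cells plated on poly-D-lysine wells, loaded next day with Fluo-4/AM for 1 h at 37 °C. Buffer was HBSS with 20 mM HEPES, 1 mM CaCl₂, 1 mM MgCl₂, 2.5 mM probenecid, pH 7.4. Fluorescence read at 485/525 nm before and up to 90 s after agonist addition. Responses normalised to 5-HT on the same plate. Duplicate, 4−10 experiments.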

[2] = target: T2, 5-hydroxytryptamine receptor 2C (Homo sapiens) (UniProt P28335); experiment: Antagonist activity at human 5HT2C receptor expressed in HEK293 cells assessed as inhibition of 5HT-induced intracellular calcium release at 1 mM measured for 90 secs by fluorescence assay; type: functional, cell-based
T2 sequence (whole entry): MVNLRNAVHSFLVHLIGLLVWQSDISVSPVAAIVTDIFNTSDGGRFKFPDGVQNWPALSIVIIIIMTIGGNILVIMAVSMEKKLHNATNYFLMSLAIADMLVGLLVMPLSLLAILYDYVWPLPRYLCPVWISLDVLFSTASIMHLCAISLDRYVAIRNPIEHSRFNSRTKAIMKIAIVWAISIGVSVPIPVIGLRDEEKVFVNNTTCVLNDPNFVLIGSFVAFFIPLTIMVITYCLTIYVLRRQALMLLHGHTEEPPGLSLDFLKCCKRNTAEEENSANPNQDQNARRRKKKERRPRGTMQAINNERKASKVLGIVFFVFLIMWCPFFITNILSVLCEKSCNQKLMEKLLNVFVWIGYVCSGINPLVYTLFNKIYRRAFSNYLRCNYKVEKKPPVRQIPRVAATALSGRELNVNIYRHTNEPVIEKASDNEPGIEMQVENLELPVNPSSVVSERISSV
Method in brief: (§2)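 Fluo-4/Ca²⁺ read-out in stable h5-HT2A or h5-HT2C HEK293 cells (HBSS/HEPES/probenecid buffer, pH 7.4). Antagonist was added after the dye-loading wash, then cells were challenged with an EC₇₅−EC₈₅ concentration of 5-HT. Emission at 525 nm was monitored up to 90 s after agonist addition. Duplicate, repeated in independent experiments.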

[3] = target: T3, 5-hydroxytryptamine receptor 2C (Homo sapiens, UniProt P28335); experiment: Agonist activity at human 5HT2C receptor expressed in HEK293 cells assessed as induction of intracellular calcium release measured for 90 secs by fluorescence assay; type: functional, cell-based
T3 sequence (P28335 whole entry): T2 sequence (whole entry)

[4] = target: T1, 5-hydroxytryptamine receptor 2A; experiment: Agonist activity at human 5HT2A receptor expressed in HEK293 cells assessed as induction of intracellular calcium release measured for 90 secs by fluorescence assay; type: functional, cell-based
[5] = target: T2, 5-hydroxytryptamine receptor 2C (Homo sapiens); experiment: Agonist activity at human 5HT2C receptor expressed in HEK293 cells assessed as induction of intracellular calcium release at 1 mM measured for 90 secs by fluorescence assay; type: functional, cell-based; method in brief: as §1
[6] = target: T1, 5-hydroxytryptamine receptor 2A; experiment: Antagonist activity at human 5HT2A receptor expressed in HEK293 cells assessed as inhibition of 5HT-induced intracellular calcium release at 1 mM measured for 90 secs by fluorescence assay; type: functional, cell-based; method in brief: as §2
[7] = target: T4, 5-hydroxytryptamine receptor 2C (Rattus norvegicus) (UniProt P08909); experiment: Displacement of [125I]-N-(p-I-Bn)-THAZ from 5HT2C in rat cerebral cortex membrane at 300 uM after 1 hr by scintillation counting analysis; type: cell membranes
T4 sequence (whole entry): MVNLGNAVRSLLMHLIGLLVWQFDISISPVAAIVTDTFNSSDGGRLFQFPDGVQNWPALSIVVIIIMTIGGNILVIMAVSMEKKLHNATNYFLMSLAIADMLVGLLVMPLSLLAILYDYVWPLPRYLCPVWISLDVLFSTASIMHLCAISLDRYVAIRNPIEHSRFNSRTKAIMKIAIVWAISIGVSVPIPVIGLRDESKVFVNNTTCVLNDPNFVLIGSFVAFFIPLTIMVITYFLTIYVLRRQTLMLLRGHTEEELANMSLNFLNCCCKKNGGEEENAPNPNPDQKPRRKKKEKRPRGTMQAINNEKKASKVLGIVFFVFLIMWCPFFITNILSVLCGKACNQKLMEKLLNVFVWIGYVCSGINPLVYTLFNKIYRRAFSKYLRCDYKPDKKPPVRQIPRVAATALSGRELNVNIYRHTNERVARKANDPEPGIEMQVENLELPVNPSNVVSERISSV

[8] = target: T1, 5-hydroxytryptamine receptor 2A; experiment: Agonist activity at human 5HT2A receptor expressed in HEK293 cells assessed as induction of intracellular calcium release by fluorescence assay relative to 5HT; type: functional, cell-based
Method in brief: (§3)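 Stable polyclonal 5-HT2A or 5-HT2C HEK293 cells seeded on poly-D-lysine plates (6 × 10⁴ cells/well). Next day loaded with Fluo-4/AM for 1 h at 37 °C in HBSS/20 mM HEPES/1 mM CaCl₂/1 mM MgCl₂/2.5 mM probenecid, pH 7.4. Fluorescence (485 ex/525 em) recorded before and up to 90 s after agonist. Response relative to 5-HT on the same plate. Duplicate, at least three times.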

[9] = target: T2, 5-hydroxytryptamine receptor 2C (Homo sapiens); experiment: Agonist activity at human 5HT2C receptor expressed in HEK293 cells assessed as induction of intracellular calcium release by fluorescence assay relative to 5HT; type: functional, cell-based; method in brief: as §3
[10] = target: T1, 5-hydroxytryptamine receptor 2A; experiment: biochemical; type: cell-based, tsA201
[11] = target: T3, 5-hydroxytryptamine receptor 2C; experiment: Displacement of [3H]mesulergine from human 5HT2C receptor expressed in tsA201 cell membranes after 1 hr by scintillation counting analysis
[12] = target: T1, 5-hydroxytryptamine receptor 2A; experiment: Agonist activity at human 5HT2A receptor expressed in HEK293 cells assessed as accumulation of IP1 incubated for 1 hr at 37 degC followed by 15 mins at RT by TR-FRET assay relative to 5HT; type: functional, cell-based
Method in brief: (§4)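 Polyclonal HEK293 lines stably expressing human 5-HT2A (variant 1) or 5-HT2C (INI isoform), detached and suspended at 1 × 10⁷ cells/mL in HBSS with 20 mM HEPES, 1 mM CaCl₂, 1 mM MgCl₂, pH 7.4. Ligands in buffer with 40 mM LiCl. Incubated 1 h at 37 °C, then 15 min RT. IP1 read by HTRF 665/615 ratio. Triplicate, at least four times.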

[13] = target: T3, 5-hydroxytryptamine receptor 2C; experiment: Agonist activity at human 5HT2C receptor expressed in HEK293 cells assessed as accumulation of IP1 incubated for 1 hr at 37 degC followed by 15 mins at RT by TR-FRET assay; type: functional, cell-based
[14] = target: T1, 5-hydroxytryptamine receptor 2A; experiment: Agonist activity at human 5HT2A receptor expressed in HEK293 cells assessed as accumulation of IP1 incubated for 1 hr at 37 degC followed by 15 mins at RT by TR-FRET assay; type: functional, cell-based
[15] = target: T2, 5-hydroxytryptamine receptor 2C (Homo sapiens); experiment: Agonist activity at human 5HT2C receptor expressed in HEK293 cells assessed as accumulation of IP1 incubated for 1 hr at 37 degC followed by 15 mins at RT by TR-FRET assay relative to 5HT; type: functional, cell-based; method in brief: as §4

SMILES	Activity [1]	Activity [2]	EC50 ([3]; hek293, read-out: EC50) [µM]	EC50 ([3]; read-out: pEC50 (converted)) [µM]	EC50 ([4]; hek293, read-out: EC50) [µM]	EC50 ([4]; read-out: pEC50 (converted)) [µM]	Activity [5]	Activity [6]	Ki [11] [µM]	further results
O=c1c2c(on1Cc1ccccc1)CCNC2	inactive	inactive	> 1000	> 1000	> 1000	> 1000	inactive	inactive		
NCCc1ccc(O)c(O)c1										Activity [7]: inactive
CCOc1noc2c1CCNC2	inactive	inactive	> 1000	> 1000	> 1000	> 1000	inactive	inactive		
O=C1Nc2cc(Cl)c(Cl)cc2N2CCNCC12 (stereo unspecified)										EC50 ([3]; read-out: EC50): 0.0073 µM; Emax [8]: 110%; Emax [9]: 95%; EC50 ([4]; read-out: EC50): 0.012 µM
Oc1noc2c1CCNCC2	inactive	inactive	> 1000	> 1000	> 1000	> 1000	inactive	inactive	> 300	Ki ([10]; read-out: Ki): > 300 µM; Ki ([10]; read-out: pKi (converted)): > 316 µM
C[C@H](N)Cn1ccc2cc(F)c(Cl)cc21										EC50 ([3]; read-out: EC50): 0.0047 µM; Emax [8]: 117%; Emax [9]: 111%; EC50 ([4]; read-out: EC50): 0.027 µM
NC[C@H](O)c1ccc(O)c(O)c1										Activity [7]: inactive
CC(=O)OCC[N+](C)(C)C										Activity [7]: inactive
NCCCC(=O)O										Activity [7]: inactive
CCn1oc2c(c1=O)CNCC2	inactive	inactive	> 1000	> 1000	> 1000	> 1000	inactive	inactive		
Cn1c2c(c3ccccc31)CCNCC2 [PNU-22394]										Emax [12]: 98%; EC50 [13]: 0.12 µM; EC50 ([3]; read-out: EC50): 0.0077 µM; Emax [8]: 102%; Emax [9]: 101%; EC50 ([4]; read-out: EC50): 0.023 µM; EC50 [14]: 0.21 µM; Emax [15]: 97%
N[C@@H](CCC(=O)O)C(=O)O										Activity [7]: inactive
O=c1c2c(on1Cc1cccc(I)c1)CCNCC2									4.8	
CCn1oc2c(c1=O)CCN(C)CC2	inactive	inactive	> 1000	> 1000	> 1000	> 1000	inactive	inactive	> 300	Ki ([10]; read-out: Ki): > 300 µM; Ki ([10]; read-out: pKi (converted)): > 316 µM
CCn1oc2c(c1=O)CCNC2	inactive	inactive	> 1000	> 1000	> 1000	> 1000	inactive	inactive		
CN1CCc2on(C)c(=O)c2CC1	inactive	inactive	> 1000	> 1000	> 1000	> 1000	inactive	inactive	> 300	Ki ([10]; read-out: Ki): > 300 µM; Ki ([10]; read-out: pKi (converted)): > 316 µM
Cn1oc2c(c1=O)CNCC2	inactive	inactive	> 1000	> 1000	> 1000	> 1000	inactive	inactive		
CCOc1noc2c1CCN(C)CC2	inactive	inactive	> 1000	> 1000	> 1000	> 1000	inactive	inactive	> 300	Ki ([10]; read-out: Ki): > 300 µM; Ki ([10]; read-out: pKi (converted)): > 316 µM
CCOc1noc2c1CCNCC2									100	Ki ([10]; read-out: Ki): 100 µM; EC50 ([3]; read-out: EC50): 3 µM; Emax [8]: 42%; Emax [9]: 67%; EC50 ([4]; read-out: EC50): 7.9 µM
O=c1c2c(on1Cc1ccccc1)CCCNC2	inactive	inactive	> 1000	> 1000	> 1000	> 1000	inactive	inactive		
O=c1c2c(on1Cc1ccccc1I)CCNCC2									7.2	
